Source: ChEMBL document CHEMBL1681666, “Synthesis and in vitro screening of novel N-benzyl aplysinopsin analogs as potential anticancer agents” (2011)

Key:
Type in all cases: functional
[1] = Anticancer activity against human […] cells
In short: (§1)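 NCI 60-cell human tumour panel (leukemia, lung, colon, CNS, melanoma, ovarian, renal, prostate, breast). A first-stage single-dose screen at 10 µM was run. Compounds giving over 60% growth inhibition in at least eight lines went on to a five-dose response. Effect was plotted against log10 molar concentration per line. GI50 is the concentration giving 50% reduction in net protein increase versus control cells. LC50 is the concentration lethal to 50% of cells.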

SK-OV-3 = test: Anticancer activity against human SKOV3 cells; in short: as §1
SK-MEL-2 = test: Anticancer activity against human SK-MEL-2 cells; in short: as §1
EKVX = test: Anticancer activity against human EKVX cells; in short: as §1
786-0 = test: Anticancer activity against human 786-0 cells; in short: as §1
T47D = test: Anticancer activity against human T47D cells
In short: (§2)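 NCI 60-cell-line panel. A single-dose (10 µM) prescreen was run first. Compounds giving over 60% growth inhibition in at least eight lines then went to five-dose response studies. Dose-response curves of effect versus log10 concentration. GI50 is the molar concentration giving a 50% reduction in net protein increase versus control cells. LC50 is the concentration lethal to 50% of cells.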

UO-31 = test: Anticancer activity against human UO31 cells; in short: as §2
HOP-62 = test: Anticancer activity against human HOP62 cells; in short: as §1
OVCAR-5 = test: Anticancer activity against human OVCAR5 cells; in short: as §1
A498 = test: Anticancer activity against human A498 cells; in short: as §1
BT-549 = test: Anticancer activity against human BT549 cells; in short: as §1
OVCAR-8 = test: Anticancer activity against human OVCAR8 cells; in short: as §1
U-251 = test: Anticancer activity against human U251 cells; in short: as §2
IGROV-1 = test: Anticancer activity against human IGROV1 cells; in short: as §1
SN12C = test: Anticancer activity against human SN12C cells; in short: as §1
CCRF-CEM = test: Anticancer activity against human CCRF-CEM cells; in short: as §1
TK-10 = test: Anticancer activity against human TK10 cells; in short: as §2
MOLT-4 = test: Anticancer activity against human MOLT4 cells; in short: as §1
[2] = Anticancer activity against human NCI/ADR cells; conditions: NCI/ADR-RES; in short: as §1
CAKI-1 = test: Anticancer activity against human Caki1 cells; in short: as §1
SF-539 = test: Anticancer activity against human SF539 cells; in short: as §1
K562 = test: Anticancer activity against human K562 cells; in short: as §1
OVCAR-4 = test: Anticancer activity against human OVCAR4 cells; in short: as §1
PC-3 = test: Anticancer activity against human PC3 cells; in short: as §1
SNB-19 = test: Anticancer activity against human SNB19 cells; in short: as §1
NCI-H23 = test: Anticancer activity against human NCI-H23 cells; in short: as §1
RXF 393 = test: Anticancer activity against human RXF393 cells; in short: as §1
MCF7 = test: Anticancer activity against human MCF7 cells; in short: as §1
A549 = test: Anticancer activity against human A549 cells; in short: as §1
[3] = Anticancer activity against human Hs 578T cells; in short: as §1
UACC-257 = test: Anticancer activity against human UACC257 cells; in short: as §2
NCI-H322M = test: Anticancer activity against human NCI-H322M cells; in short: as §1
OVCAR-3 = test: Anticancer activity against human OVCAR3 cells; in short: as §1
SW-620 = test: Anticancer activity against human SW620 cells; in short: as §2
HCT-116 = test: Anticancer activity against human HCT116 cells; in short: as §1
SNB-75 = test: Anticancer activity against human SNB75 cells; in short: as §2
M14 = test: Anticancer activity against human M14 cells; in short: as §1
MDA-MB-435 = test: Anticancer activity against human MDA-MB-435 cells; in short: as §1
SF-268 = test: Anticancer activity against human SF268 cells; in short: as §1
UACC-62 = test: Anticancer activity against human UACC62 cells; in short: as §2
COLO 205 = test: Anticancer activity against human COLO205 cells; in short: as §1
KM12 = test: Anticancer activity against human KM12 cells; in short: as §1
MDA-MB-468 = test: Anticancer activity against human MDA-MB-468 cells; in short: as §1
NCI-H460 = test: Anticancer activity against human NCI-H460 cells; in short: as §1
NCI-H226 = test: Anticancer activity against human NCI-H226 cells; in short: as §1
SF-295 = test: Anticancer activity against human SF295 cells; in short: as §1
ACHN = test: Anticancer activity against human ACHN cells; in short: as §1
HCC 2998 = test: Anticancer activity against human HCC2998 cells; in short: as §1
LOX IMVI = test: Anticancer activity against human LOXIMVI cells; in short: as §1
SK-MEL-5 = test: Anticancer activity against human SK-MEL-5 cells; in short: as §1
SK-MEL-28 = test: Anticancer activity against human SK-MEL-28 cells; in short: as §1
HL-60(TB) = test: Anticancer activity against human HL-60(TB) cells; in short: as §1
HT-29 = test: Anticancer activity against human HT-29 cells; in short: as §1
MDA-MB-231 = test: Anticancer activity against human MDA-MB-231 cells; in short: as §1
Malme-3M = test: Anticancer activity against human MALME-3M cells; in short: as §1
[4] = read-out: LC50 (the source's name)

In the case of `COC(=O)c1ccc2c(/C=C3\NC(=O)NC3=O)cn(Cc3ccc(C#N)cc3)c2c1`, the GI50 [1] was 3.61 µM, the CC50 [1, 4] was over 100 µM and the GI50 (SK-OV-3) was 0.86 µM. The CC50 (SK-OV-3; [4]) was 79.8 µM, the GI50 (SK-MEL-2) was 0.3 µM and the CC50 (SK-MEL-2; [4]) was 30.6 µM. It also gave a GI50 (EKVX) of 4.22 µM, a CC50 (EKVX; [4]) of over 100 µM and a GI50 (786-0) of 2.36 µM. For the same compound, the CC50 (786-0; [4]) was over 100 µM, the GI50 (T47D) was 1.5 µM and the CC50 (T47D; [4]) was over 100 µM. The GI50 (UO-31) was 2.7 µM, the CC50 (UO-31; [4]) was over 100 µM and the GI50 (HOP-62) was 3.58 µM. It also gave a CC50 (HOP-62; [4]) of 73 µM, a GI50 (OVCAR-5) of 5.51 µM and a CC50 (OVCAR-5; [4]) of over 100 µM. It also gave a GI50 (A498) of 0.55 µM, a CC50 (A498; [4]) of over 100 µM and a GI50 (BT-549) of 1.24 µM. It also gave a CC50 (BT-549; [4]) of over 100 µM, a GI50 (OVCAR-8) of 3.75 µM and a CC50 (OVCAR-8; [4]) of over 100 µM. For the same compound, the GI50 (U-251) was 2.03 µM, the CC50 (U-251; [4]) was 59.1 µM and the GI50 (IGROV-1) was 0.66 µM. For the same compound, the CC50 (IGROV-1; [4]) was over 100 µM, the GI50 (SN12C) was 2.8 µM and the CC50 (SN12C; [4]) was over 100 µM. For the same compound, the GI50 (CCRF-CEM) was 3.06 µM, the CC50 (CCRF-CEM; [4]) was over 100 µM and the GI50 (TK-10) was 3.87 µM. The CC50 (TK-10; [4]) was over 100 µM, the GI50 (MOLT-4) was 1.38 µM and the CC50 (MOLT-4; [4]) was over 100 µM. The GI50 [2] was over 100 µM, the CC50 [2, 4] was over 100 µM and the GI50 (CAKI-1) was 2.74 µM. For the same compound, the CC50 (CAKI-1; [4]) was over 100 µM, the GI50 (SF-539) was 2.39 µM and the CC50 (SF-539; [4]) was over 100 µM. The GI50 (K562) was 0.97 µM, the CC50 (K562; [4]) was over 100 µM and the GI50 (OVCAR-4) was 4.13 µM. For the same compound, the CC50 (OVCAR-4; [4]) was over 100 µM, the GI50 (PC-3) was 2.44 µM and the CC50 (PC-3; [4]) was over 100 µM. The GI50 (SNB-19) was 3.77 µM, the CC50 (SNB-19; [4]) was over 100 µM and the GI50 (NCI-H23) was 4.07 µM. It also gave a CC50 (NCI-H23; [4]) of over 100 µM, a GI50 (RXF 393) of 0.58 µM and a CC50 (RXF 393; [4]) of over 100 µM. The GI50 (MCF7) was 3.55 µM, the CC50 (MCF7; [4]) was over 100 µM and the GI50 (A549) was 4.44 µM. For the same compound, the CC50 (A549; [4]) was over 100 µM, the GI50 [3] was 0.97 µM and the CC50 [3, 4] was over 100 µM. It also gave a GI50 (UACC-257) of 4.2 µM, a CC50 (UACC-257; [4]) of over 100 µM and a GI50 (NCI-H322M) of 0.72 µM. The CC50 (NCI-H322M; [4]) was over 100 µM, the GI50 (OVCAR-3) was 2.05 µM and the CC50 (OVCAR-3; [4]) was over 100 µM. For the same compound, the GI50 (SW-620) was 2.27 µM, the CC50 (SW-620; [4]) was over 100 µM and the GI50 (HCT-116) was 1.21 µM. The CC50 (HCT-116; [4]) was over 100 µM, the GI50 (SNB-75) was 4.6 µM and the CC50 (SNB-75; [4]) was over 100 µM. It also gave a GI50 (M14) of 1.43 µM, a CC50 (M14; [4]) of over 100 µM and a GI50 (MDA-MB-435) of 2.76 µM. For the same compound, the CC50 (MDA-MB-435; [4]) was over 100 µM, the GI50 (SF-268) was 4.22 µM and the CC50 (SF-268; [4]) was over 100 µM. The GI50 (UACC-62) was 1.27 µM, the CC50 (UACC-62; [4]) was 51 µM and the GI50 (COLO 205) was 3.16 µM. It also gave a CC50 (COLO 205; [4]) of over 100 µM, a GI50 (KM12) of 3.73 µM and a CC50 (KM12; [4]) of over 100 µM. For the same compound, the GI50 (MDA-MB-468) was 4.14 µM, the CC50 (MDA-MB-468; [4]) was over 100 µM and the GI50 (NCI-H460) was 2.91 µM. The CC50 (NCI-H460; [4]) was over 100 µM, the GI50 (NCI-H226) was 5.94 µM and the CC50 (NCI-H226; [4]) was over 100 µM. For the same compound, the GI50 (SF-295) was 3.09 µM, the CC50 (SF-295; [4]) was over 100 µM and the GI50 (ACHN) was 2.08 µM. For the same compound, the CC50 (ACHN; [4]) was over 100 µM, the GI50 (HCC 2998) was 2.43 µM and the CC50 (HCC 2998; [4]) was 85 µM. It also gave a GI50 (LOX IMVI) of 1.43 µM, a CC50 (LOX IMVI; [4]) of over 100 µM and a GI50 (SK-MEL-5) of 3.25 µM. For the same compound, the CC50 (SK-MEL-5; [4]) was over 100 µM, the GI50 (SK-MEL-28) was 3.79 µM and the CC50 (SK-MEL-28; [4]) was over 100 µM. The GI50 (HL-60(TB)) was 2.54 µM, the CC50 (HL-60(TB); [4]) was over 100 µM and the GI50 (HT-29) was 5.99 µM. The CC50 (HT-29; [4]) was over 100 µM, the GI50 (MDA-MB-231) was 3.32 µM and the CC50 (MDA-MB-231; [4]) was over 100 µM. It also gave a GI50 (Malme-3M) of 2.01 µM and a CC50 (Malme-3M; [4]) of over 100 µM.
